Results published in ChEMBL document CHEMBL3758150, “Discovery and SAR of N-(1-((substituted piperidin-4-yl)methyl)-3-methoxypiperidin-4-yl)-2-methoxybenzamide derivatives: 5-Hydroxytryptamine receptor 4 agonist as a potent prokinetic agent” (Eur J Med Chem, 2016).

Columns and labels:
Rattus norvegicus [1] = assay: Induction of gastric emptying rate in Sprague-Dawley rat at 5 mg/kg, iv administered prior to feeding measured after 30 mins; type: functional, Stomach
[2] = biological target: T1, 5-hydroxytryptamine receptor 4 (Homo sapiens, UniProt Q13639); assay: Displacement of [3H]-GR113808 from human 5-HT4 receptor expressed in African green monkey COS7 cell membranes after 30 mins by liquid scintillation counting analysis; design: species or system COS-7
T1 sequence (Q13639 whole entry): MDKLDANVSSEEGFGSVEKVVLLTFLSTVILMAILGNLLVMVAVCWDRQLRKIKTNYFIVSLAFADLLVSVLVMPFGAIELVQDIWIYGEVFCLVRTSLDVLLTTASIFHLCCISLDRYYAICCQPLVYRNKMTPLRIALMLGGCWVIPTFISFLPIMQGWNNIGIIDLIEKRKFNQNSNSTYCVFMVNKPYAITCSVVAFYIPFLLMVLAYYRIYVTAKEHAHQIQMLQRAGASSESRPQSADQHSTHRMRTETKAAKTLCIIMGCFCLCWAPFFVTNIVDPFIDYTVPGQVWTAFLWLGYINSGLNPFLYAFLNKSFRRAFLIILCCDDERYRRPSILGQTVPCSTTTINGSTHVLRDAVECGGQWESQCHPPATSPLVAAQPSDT
Procedure, shortened: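 Membranes from Cos-7 cells expressing human 5-HT4: cells washed in PBS, pelleted, then resuspended in ice-cold 50 mM HEPES pH 7.4 and spun at 40,000 g for 30 min at 4 °C. Nonspecific binding was set with 10 μM 5-HT. IC50 came from linear regression of the displacement curve.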

[3] = biological target: Voltage-gated inwardly rectifying potassium channel KCNH2 (Homo sapiens, UniProt Q12809); assay: Inhibition of human ERG channel by fluorescence polarization assay
Voltage-gated inwardly rectifying potassium channel KCNH2, sequence (Q12809 whole entry): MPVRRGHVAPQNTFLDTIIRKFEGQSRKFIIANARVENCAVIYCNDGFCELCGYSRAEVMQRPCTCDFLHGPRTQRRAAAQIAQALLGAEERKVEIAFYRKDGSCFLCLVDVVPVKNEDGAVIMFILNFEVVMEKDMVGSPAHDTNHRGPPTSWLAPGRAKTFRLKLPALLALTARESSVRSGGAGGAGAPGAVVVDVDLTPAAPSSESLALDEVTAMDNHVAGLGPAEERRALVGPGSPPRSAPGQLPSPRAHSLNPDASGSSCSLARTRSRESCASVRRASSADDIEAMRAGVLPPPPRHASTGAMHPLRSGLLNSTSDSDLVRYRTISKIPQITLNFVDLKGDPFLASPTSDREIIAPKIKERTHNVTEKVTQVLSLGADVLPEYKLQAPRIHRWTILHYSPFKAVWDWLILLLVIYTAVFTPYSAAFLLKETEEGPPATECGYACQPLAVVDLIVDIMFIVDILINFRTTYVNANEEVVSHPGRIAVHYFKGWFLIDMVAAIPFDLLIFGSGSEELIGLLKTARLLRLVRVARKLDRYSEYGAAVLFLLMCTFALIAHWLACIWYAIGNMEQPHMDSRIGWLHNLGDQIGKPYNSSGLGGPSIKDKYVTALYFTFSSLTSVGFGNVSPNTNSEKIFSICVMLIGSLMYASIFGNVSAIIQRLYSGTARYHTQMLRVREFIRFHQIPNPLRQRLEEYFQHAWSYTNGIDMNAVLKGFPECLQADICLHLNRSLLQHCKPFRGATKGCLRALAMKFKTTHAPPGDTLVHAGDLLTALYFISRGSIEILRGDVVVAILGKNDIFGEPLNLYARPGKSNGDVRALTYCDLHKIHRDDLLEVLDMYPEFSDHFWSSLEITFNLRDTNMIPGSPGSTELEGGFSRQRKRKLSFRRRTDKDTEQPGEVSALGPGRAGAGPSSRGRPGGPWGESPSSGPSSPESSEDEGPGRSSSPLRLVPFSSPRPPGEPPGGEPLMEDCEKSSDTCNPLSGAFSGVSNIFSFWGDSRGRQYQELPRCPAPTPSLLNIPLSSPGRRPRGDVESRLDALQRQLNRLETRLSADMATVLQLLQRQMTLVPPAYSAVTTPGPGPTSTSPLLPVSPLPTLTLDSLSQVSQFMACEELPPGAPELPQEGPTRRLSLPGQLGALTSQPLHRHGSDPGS

[4] = biological target: 5-hydroxytryptamine receptor 4 (Rattus norvegicus, UniProt Q62758); assay: Agonist activity at 5-HT4 receptor in rat esophageal thoracic muscularis mucosae assessed as carbachol-induced contraction
5-hydroxytryptamine receptor 4 (Rattus norvegicus, UniProt Q62758), sequence (Q62758 whole entry): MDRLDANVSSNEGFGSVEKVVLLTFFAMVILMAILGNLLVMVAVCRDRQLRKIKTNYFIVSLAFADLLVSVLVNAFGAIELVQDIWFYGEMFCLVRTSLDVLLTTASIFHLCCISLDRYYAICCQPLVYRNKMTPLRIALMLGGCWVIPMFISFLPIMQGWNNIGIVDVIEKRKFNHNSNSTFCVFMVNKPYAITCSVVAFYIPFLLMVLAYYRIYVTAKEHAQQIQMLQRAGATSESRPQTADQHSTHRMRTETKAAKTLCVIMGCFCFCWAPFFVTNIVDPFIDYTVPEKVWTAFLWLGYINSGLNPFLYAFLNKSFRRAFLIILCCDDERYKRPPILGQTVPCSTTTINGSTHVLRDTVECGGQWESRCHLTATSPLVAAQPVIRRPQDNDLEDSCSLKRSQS
Procedure, shortened: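 The distal 1.2 cm of rat esophagus was equilibrated 60 min in Krebs–Henseleit, washed every 15 min, with isometric force recording. Tissue was precontracted with 3 μM carbachol, then given a cumulative relaxation curve to 5-HT. After a wash and 60 min recovery it was recontracted and a test-compound curve run. Potency is relative to 5-HT in the same preparation.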

[5] = Tmax in rat at 5 mg/kg, po; type: ADME, organism-based; settings: in vivo
[6] = Cmax in rat at 5 mg/kg, po; type: ADME, organism-based; design: dose 5 mg/kg, route oral; settings: in vivo
Rattus norvegicus [7] = assay: Induction of gastric emptying rate in Sprague-Dawley rat at 5 mg/kg, iv administered prior to feeding along with cisplatin injection measured after 40 mins; type: functional, Stomach
Procedure, shortened: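 Male Sprague-Dawley rats (220–250 g) were fasted 18 h with water available. A 2 mL semisolid meal was given 30 min after drug, together with cisplatin 5 mg/kg i.v. Gastric emptying was determined 40 min later from stomach weights versus 0-time controls: [1 − test/control] × 100.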

[8] = Half life in rat at 5 mg/kg, po; type: ADME, organism-based; settings: in vivo
Rattus norvegicus [9] = assay: AUCinfinity in rat at 5 mg/kg, po; type: ADME, organism-based; design: dose 5 mg/kg, time infinity, route oral; settings: in vivo
[10] = Solubility of the compound in distilled water; type: physicochemical
[11] = biological target: Muscarinic acetylcholine receptor M2 (Homo sapiens) (UniProt P08172); settings: 1 to 2 uM
Muscarinic acetylcholine receptor M2 (Homo sapiens), sequence (P08172 whole entry): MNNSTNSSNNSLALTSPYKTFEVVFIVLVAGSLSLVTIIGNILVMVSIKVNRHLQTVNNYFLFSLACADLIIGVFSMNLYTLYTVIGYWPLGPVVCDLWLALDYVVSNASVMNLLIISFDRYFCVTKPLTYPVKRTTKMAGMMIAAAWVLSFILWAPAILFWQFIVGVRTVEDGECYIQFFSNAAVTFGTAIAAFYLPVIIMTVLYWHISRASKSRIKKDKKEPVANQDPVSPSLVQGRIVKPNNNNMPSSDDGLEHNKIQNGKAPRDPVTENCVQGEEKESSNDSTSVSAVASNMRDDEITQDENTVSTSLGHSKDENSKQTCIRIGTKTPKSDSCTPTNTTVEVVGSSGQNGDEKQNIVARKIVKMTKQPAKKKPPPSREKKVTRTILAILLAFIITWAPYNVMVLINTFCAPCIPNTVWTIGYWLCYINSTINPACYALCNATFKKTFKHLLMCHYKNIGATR

[12] = biological target: 5-hydroxytryptamine receptor 2B (Homo sapiens) (UniProt P41595); settings: 1 to 2 uM
5-hydroxytryptamine receptor 2B (Homo sapiens), sequence (P41595 whole entry): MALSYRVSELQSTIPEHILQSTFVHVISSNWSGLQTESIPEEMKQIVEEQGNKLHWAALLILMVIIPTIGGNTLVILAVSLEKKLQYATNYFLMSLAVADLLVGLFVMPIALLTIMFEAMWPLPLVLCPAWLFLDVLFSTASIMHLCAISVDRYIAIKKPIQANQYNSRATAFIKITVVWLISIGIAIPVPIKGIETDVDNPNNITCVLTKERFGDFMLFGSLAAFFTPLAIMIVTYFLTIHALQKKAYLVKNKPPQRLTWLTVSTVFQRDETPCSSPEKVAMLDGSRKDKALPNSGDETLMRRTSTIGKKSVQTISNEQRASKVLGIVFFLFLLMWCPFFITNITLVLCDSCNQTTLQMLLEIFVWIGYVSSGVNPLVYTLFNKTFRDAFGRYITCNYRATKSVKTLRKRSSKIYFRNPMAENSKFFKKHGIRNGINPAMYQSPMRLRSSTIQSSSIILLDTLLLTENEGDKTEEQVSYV

[13] = biological target: Muscarinic acetylcholine receptor M3 (Homo sapiens) (UniProt P20309); settings: 1 to 2 uM
[14] = biological target: 5-hydroxytryptamine receptor 2A (Homo sapiens) (UniProt P28223); settings: 1 to 2 uM
[15] = biological target: Adrenergic receptor alpha-2 (Homo sapiens) (UniProt P08913+P18825+P18089); settings: 1 to 2 uM
[16] = biological target: Mu-type opioid receptor (Homo sapiens) (UniProt P35372); settings: 1 to 2 uM
Mu-type opioid receptor (Homo sapiens), sequence (P35372 whole entry): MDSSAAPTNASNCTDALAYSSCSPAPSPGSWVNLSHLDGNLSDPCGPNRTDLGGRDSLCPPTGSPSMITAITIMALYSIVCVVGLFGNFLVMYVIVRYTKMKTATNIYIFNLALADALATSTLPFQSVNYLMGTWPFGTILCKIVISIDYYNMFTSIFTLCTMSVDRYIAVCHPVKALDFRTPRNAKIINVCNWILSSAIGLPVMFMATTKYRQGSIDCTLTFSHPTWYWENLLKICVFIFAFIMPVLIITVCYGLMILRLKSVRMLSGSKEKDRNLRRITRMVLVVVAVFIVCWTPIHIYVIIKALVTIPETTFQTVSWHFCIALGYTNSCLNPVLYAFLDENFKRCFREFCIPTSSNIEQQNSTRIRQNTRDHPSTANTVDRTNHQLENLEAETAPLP

[17] = biological target: Adrenergic receptor alpha-1 (Homo sapiens) (UniProt P35348+P25100+P35368); settings: 1 to 2 uM
[18] = biological target: 5-hydroxytryptamine receptor 1A (Homo sapiens) (UniProt P08908); settings: 1 to 2 uM
[19] = biological target: D(2) dopamine receptor (Homo sapiens) (UniProt P14416); settings: 1 to 2 uM
D(2) dopamine receptor (Homo sapiens), sequence (P14416 whole entry): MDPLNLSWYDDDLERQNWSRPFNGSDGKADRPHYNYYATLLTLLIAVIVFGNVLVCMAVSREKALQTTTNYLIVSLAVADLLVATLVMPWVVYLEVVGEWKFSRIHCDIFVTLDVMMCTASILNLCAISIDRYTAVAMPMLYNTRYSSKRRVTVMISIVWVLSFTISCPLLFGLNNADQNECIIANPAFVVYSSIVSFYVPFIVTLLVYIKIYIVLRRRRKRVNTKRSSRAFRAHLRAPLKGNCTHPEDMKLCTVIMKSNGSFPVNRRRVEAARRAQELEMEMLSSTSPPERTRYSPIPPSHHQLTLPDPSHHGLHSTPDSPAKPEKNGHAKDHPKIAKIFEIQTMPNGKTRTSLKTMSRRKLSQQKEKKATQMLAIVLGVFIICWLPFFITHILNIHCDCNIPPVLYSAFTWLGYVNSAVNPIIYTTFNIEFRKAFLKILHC

[20] = biological target: Cholecystokinin receptor type A (Homo sapiens) (UniProt P32238); settings: 1 to 2 uM
Cholecystokinin receptor type A (Homo sapiens), sequence (P32238 whole entry): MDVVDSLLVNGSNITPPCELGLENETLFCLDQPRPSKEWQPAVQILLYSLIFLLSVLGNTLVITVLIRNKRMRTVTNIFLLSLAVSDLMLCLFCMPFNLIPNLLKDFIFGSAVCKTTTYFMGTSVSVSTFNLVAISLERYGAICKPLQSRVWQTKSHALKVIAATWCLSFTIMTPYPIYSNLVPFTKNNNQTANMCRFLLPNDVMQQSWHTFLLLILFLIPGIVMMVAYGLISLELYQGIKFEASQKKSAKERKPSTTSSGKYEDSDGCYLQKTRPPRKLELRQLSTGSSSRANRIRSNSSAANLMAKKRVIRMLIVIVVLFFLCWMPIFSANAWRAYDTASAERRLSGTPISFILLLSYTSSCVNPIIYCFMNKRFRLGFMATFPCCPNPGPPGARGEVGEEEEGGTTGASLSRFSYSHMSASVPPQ

[21] = biological target: Beta-1 adrenergic receptor (Homo sapiens) (UniProt P08588); settings: 1 to 2 uM
[22] = biological target: Somatostatin receptor type 2 (Homo sapiens) (UniProt P30874); settings: 1 to 2 uM
[23] = biological target: Kappa-type opioid receptor (Homo sapiens) (UniProt P41145); settings: 1 to 2 uM
Kappa-type opioid receptor (Homo sapiens), sequence (P41145 whole entry): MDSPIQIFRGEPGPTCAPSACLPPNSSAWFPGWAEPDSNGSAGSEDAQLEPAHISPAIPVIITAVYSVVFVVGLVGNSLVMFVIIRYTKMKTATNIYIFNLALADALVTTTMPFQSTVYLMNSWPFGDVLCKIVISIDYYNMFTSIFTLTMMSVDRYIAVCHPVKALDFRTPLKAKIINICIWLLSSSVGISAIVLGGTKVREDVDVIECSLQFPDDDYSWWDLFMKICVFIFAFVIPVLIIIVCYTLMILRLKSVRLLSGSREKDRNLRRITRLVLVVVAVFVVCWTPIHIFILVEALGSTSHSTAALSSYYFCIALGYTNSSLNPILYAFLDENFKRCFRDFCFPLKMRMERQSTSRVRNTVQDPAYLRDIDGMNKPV

[24] = biological target: 5-hydroxytryptamine receptor 3A (Homo sapiens) (UniProt P46098); settings: 1 to 2 uM
[25] = biological target: 5-hydroxytryptamine receptor 1B (Homo sapiens) (UniProt P28222); settings: 1 to 2 uM
5-hydroxytryptamine receptor 1B (Homo sapiens), sequence (P28222 whole entry): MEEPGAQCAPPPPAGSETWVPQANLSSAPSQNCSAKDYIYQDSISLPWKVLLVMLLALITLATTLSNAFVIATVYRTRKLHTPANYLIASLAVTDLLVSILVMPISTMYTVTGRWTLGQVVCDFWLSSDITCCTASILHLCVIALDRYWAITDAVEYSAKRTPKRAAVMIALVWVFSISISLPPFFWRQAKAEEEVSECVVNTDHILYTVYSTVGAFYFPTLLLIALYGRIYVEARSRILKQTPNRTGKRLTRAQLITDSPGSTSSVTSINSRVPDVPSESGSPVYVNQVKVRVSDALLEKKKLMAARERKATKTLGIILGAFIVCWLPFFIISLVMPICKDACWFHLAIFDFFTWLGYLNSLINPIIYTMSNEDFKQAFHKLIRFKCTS

[26] = biological target: T1, 5-hydroxytryptamine receptor 4; settings: 1 to 2 uM
[27] = biological target: D(2) dopamine receptor (Homo sapiens) (UniProt P14416); settings: 1 to 2 uM; remark: listed apart in the source
[28] = biological target: Motilin receptor (Homo sapiens) (UniProt O43193); settings: 1 to 2 uM
[29] = biological target: D(3) dopamine receptor (Homo sapiens) (UniProt P35462); settings: 1 to 2 uM
[30] = biological target: Substance-P receptor (Homo sapiens) (UniProt P25103); settings: 1 to 2 uM
[31] = biological target: Substance-K receptor (Homo sapiens) (UniProt P21452); settings: 1 to 2 uM
Rattus norvegicus [32] = assay: Induction of gastric emptying rate in Sprague-Dawley rat at 0.5 mg/kg, po administered prior to feeding measured after 30 mins; type: functional, Stomach
Procedure, shortened: (§1)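 Male Sprague-Dawley rats (220–250 g) were fasted 18 h with free water. A 2 mL semisolid meal was gavaged 50 min after drug, and rats were killed 30 min later. Stomach plus contents were weighed. Gastric emptying (%) = [1 − test stomach weight/0-time control stomach weight] × 100.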

Rattus norvegicus [33] = assay: Induction of gastric emptying rate in Sprague-Dawley rat at 0.1 mg/kg, po administered prior to feeding measured after 30 mins; type: functional, Stomach; procedure, shortened: as §1

COc1cc(N)c(Cl)cc1C(=O)N[C@H]1CCN(CC2CCN(C(=O)CC(C)C)CC2)C[C@H]1OC (relative stereo)
Activity (Rattus norvegicus [1]): 54.3%

COc1cc(N)c(Cl)cc1C(=O)N[C@H]1CCN(CCCn2cncn2)C[C@H]1OC (relative stereo)
IC50 [2]: 1270 nM | IC50 [3]: 7710 nM | EC50 [4]: 708 nM

COc1cc(N)c(Cl)cc1C(=O)N[C@H]1CCN(CCC(=O)N2CCCCC2)C[C@H]1OC (relative stereo)
IC50 [2]: 560 nM | EC50 [4]: 1050 nM

COc1cc(N)c(Cl)cc1C(=O)N[C@H]1CCN(CC2CCN(C(=O)C(C)(C)C)CC2)C[C@H]1OC (relative stereo)
Tmax [5]: 15 min | Cmax [6]: 345 ng/mL | IC50 [2]: 118 nM | Activity (Rattus norvegicus [1]): 56.4% | Activity (Rattus norvegicus [7]): 56.6% | half-life [8]: 46.2 min | EC50 [4]: 100 nM | AUC (Rattus norvegicus [9]): 263 ng·h/mL

COc1cc(N)c(Cl)cc1C(=O)N[C@H]1CCN(CC2CCN(C(C)=O)CC2)C[C@H]1OC (relative stereo)
IC50 [2]: 592 nM | Activity (Rattus norvegicus [1]): 39.5%

COc1cc(N)c(Cl)cc1C(=O)N[C@H]1CCN(CCCn2cccc2)C[C@H]1OC (relative stereo)
IC50 [2]: 648 nM | EC50 [4]: 676 nM

Br.COc1cc(N)c(Cl)cc1C(=O)N[C@H]1CCN(CC2CCN(C(=O)C(C)C)CC2)C[C@H]1OC
solubility [10]: < 5 mg/mL

COc1cc(N)c(Cl)cc1C(=O)N[C@H]1CCN(CC2CCN(C(=O)N(C)C)CC2)C[C@H]1OC (relative stereo)
IC50 [2]: 52 nM | Activity (Rattus norvegicus [1]): 46%

COc1cc(N)c(Cl)cc1C(=O)N[C@H]1CCN(CCCOc2ccc(F)cc2)C[C@H]1OC (relative stereo) [REL-CISAPRIDE]
Tmax [5]: 15 min | Cmax [6]: 104 ng/mL | Activity (Rattus norvegicus [1]): 57.1% | Activity (Rattus norvegicus [7]): 57.2% | half-life [8]: 88.8 min | AUC (Rattus norvegicus [9]): 142 ng·h/mL

CCC(=O)N1CCCC(CN2CC[C@H](NC(=O)c3cc(Cl)c(N)cc3OC)[C@H](OC)C2)C1 (relative stereo)
IC50 [2]: 493 nM | EC50 [4]: 1550 nM

CCC(=S)N1CCC(CN2CC[C@H](NC(=O)c3cc(Cl)c(N)cc3OC)[C@H](OC)C2)CC1 (relative stereo)
IC50 [2]: 593 nM | Activity (Rattus norvegicus [1]): 61%

COC(=O)N1CCC(CN2CC[C@H](NC(=O)c3cc(Cl)c(N)cc3OC)[C@H](OC)C2)CC1 (relative stereo)
IC50 [2]: 190 nM | Activity (Rattus norvegicus [1]): 56.2%

COc1cc(N)c(Cl)cc1C(=O)N[C@H]1CCN(CCC(=O)N2CCCC2)C[C@H]1OC (relative stereo)
IC50 [2]: 920 nM

COc1cc(N)c(Cl)cc1C(=O)N[C@H]1CCN(CC2CCN(C(=O)C(C)C)CC2)C[C@H]1OC.O=C(O)/C=C\C(=O)O
solubility [10]: > 10 mg/mL

COc1cc(N)c(Cl)cc1C(=O)N[C@H]1CCN(CC2CCN(C(=O)C(C)C)CC2)C[C@H]1OC.O=C(O)C(O)C(O)C(=O)O
solubility [10]: > 30 mg/mL

COc1cc(N)c(Cl)cc1C(=O)N[C@H]1CCN(CC2CCN(C(=O)C(C)C)CC2)C[C@H]1OC.CS(=O)(=O)O
solubility [10]: > 10 mg/mL

COc1cc(N)c(Cl)cc1C(=O)N[C@H]1CCN(CC2CCN(C(=S)C(C)C)CC2)C[C@H]1OC (relative stereo)
IC50 [2]: 155 nM | Activity (Rattus norvegicus [1]): 67.3%

CCC(=O)N1CCC(CCN2CC[C@H](NC(=O)c3cc(Cl)c(N)cc3OC)[C@H](OC)C2)CC1 (relative stereo)
IC50 [2]: 805 nM

COc1cc(N)c(Cl)cc1C(=O)N[C@H]1CCN(CC2CCN(C(=O)NC(C)C)CC2)C[C@H]1OC (relative stereo)
IC50 [2]: 73 nM | Activity (Rattus norvegicus [1]): 59.9%

COc1cc(N)c(Cl)cc1C(=O)N[C@H]1CCN(CCC(=O)N2CCC(Cc3ccccc3)CC2)C[C@H]1OC (relative stereo)
IC50 [2]: 66 nM | EC50 [4]: 6030 nM

COc1cc(N)c(Cl)cc1C(=O)N[C@H]1CCN(CC2CCN(C(=O)C(C)C)CC2)C[C@H]1OC
IC50 [2]: > 10000 nM | Activity (Rattus norvegicus [1]): 56.5%

COc1cc(N)c(Cl)cc1C(=O)N[C@@H]1CCN(CC2CCN(C(=O)C(C)C)CC2)C[C@@H]1OC
IC50 [2]: 68 nM | Activity (Rattus norvegicus [1]): 61.7%

COc1cc(N)c(Cl)cc1C(=O)N[C@H]1CCN(CC2CCN(C(=O)C(C)C)CC2)C[C@H]1OC.O=C(O)CC(O)(CC(=O)O)C(=O)O
solubility [10]: > 30 mg/mL

CCC(=O)N1CCC(CN2CC[C@H](NC(=O)c3cc(Cl)c(N)cc3OC)[C@H](OC)C2)CC1 (relative stereo)
IC50 [2]: 329 nM | Activity (Rattus norvegicus [1]): 57.8% | EC50 [4]: 380 nM

COc1cc(N)c(Cl)cc1C(=O)N[C@H]1CCN(CCn2cccc2)C[C@H]1OC (relative stereo)
IC50 [2]: 5760 nM

CCCC(=O)N1CCC(CN2CC[C@H](NC(=O)c3cc(Cl)c(N)cc3OC)[C@H](OC)C2)CC1 (relative stereo)
IC50 [2]: 178 nM | Activity (Rattus norvegicus [1]): 48.6%

COc1cc(N)c(Cl)cc1C(=O)N[C@H]1CCN(CCCn2ncnn2)C[C@H]1OC
IC50 [2]: 1120 nM | IC50 [3]: > 10000 nM

CCCOC(=O)N1CCC(CN2CC[C@H](NC(=O)c3cc(Cl)c(N)cc3OC)[C@H](OC)C2)CC1 (relative stereo)
IC50 [2]: 134 nM | Activity (Rattus norvegicus [1]): 57.7%

COc1cc(N)c(Cl)cc1C(=O)N[C@H]1CCN(CC2CCN(C(=O)C(C)C)CC2)C[C@H]1OC.Cl
solubility [10]: > 15 mg/mL

COc1cc(N)c(Cl)cc1C(=O)N[C@H]1CCN(CCCn2ccnc2)C[C@H]1OC (relative stereo)
IC50 [2]: 1160 nM | EC50 [4]: 251 nM

CCOC(=O)N1CCC(CN2CC[C@H](NC(=O)c3cc(Cl)c(N)cc3OC)[C@H](OC)C2)CC1
IC50 [2]: 377 nM | Activity (Rattus norvegicus [1]): 55.9%

COc1cc(N)c(Cl)cc1C(=O)N[C@H]1CCN(CC2CCN(C(=O)C(C)C)CC2)C[C@H]1OC (racemic) [listing 1 of 2 here]
inhibition [11]: 50% | inhibition [12]: 50% | inhibition [13]: 50% | inhibition [14]: 50% | inhibition [15]: 50% | inhibition [16]: 50% | inhibition [17]: 50% | inhibition [18]: 50% | inhibition [19]: 50% | inhibition [20]: 50% | inhibition [21]: 50% | inhibition [22]: 50% | inhibition [23]: 50% | inhibition [24]: 50% | inhibition [25]: 50% | inhibition [26]: 50% | inhibition [27]: 50% | inhibition [28]: 50% | inhibition [29]: 50% | inhibition [30]: 50% | inhibition [31]: 50%

COc1cc(N)c(Cl)cc1C(=O)N[C@H]1CCN(CCC(=O)N2CCOCC2)C[C@H]1OC (relative stereo)
IC50 [2]: 954 nM

COc1cc(N)c(Cl)cc1C(=O)N[C@H]1CCN(CC2CCN(C(=O)C(C)C)CC2)C[C@H]1OC (racemic) [listing 2 of 2 here]
Tmax [5]: 15 min | Cmax [6]: 572 ng/mL | IC50 [2]: 134 nM | Activity (Rattus norvegicus [1]): 59.1% | Activity (Rattus norvegicus [32]): 46.9% | Activity (Rattus norvegicus [7]): 58.6% | half-life [8]: 58.8 min | Activity (Rattus norvegicus [33]): 46.2% | EC50 [4]: 45.7 nM | AUC (Rattus norvegicus [9]): 483 ng·h/mL
